Results taken from paper PMC8935478 (Journal of medicinal chemistry, 2021).

Assays:
[1] = system: MOLM-13; experiment: Cell growth inhibition, CellTiter-Glo; format: cell-based
[2] = system: MV4;11; experiment: Cell growth inhibition, CellTiter-Glo; format: cell-based, human
[3] = system: HOXA9 mRNA in MV4;11 cells; experiment: qRT-PCR gene expression in MV4; format: cell-based, human; conditions: 24h of treatment
Outline: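 Total RNA from in vitro-grown cells isolated with RNeasy. cDNA made with a High-Capacity reverse transcription kit. TaqMan gene expression assays with gene-specific primers amplified HOXA9, MEIS1, ITGAM, GAPDH and HPRT1. Relative transcript levels calculated by the comparative Ct method.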

[4] = system: MV4;11 subcutaneous tumors; experiment: MV4; format: in vivo, mice; conditions: 100 mg/kg daily for 26 days, oral gavage; 157 mm^3 at the beginning of the treatment
Outline: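 Female C.B-17 SCID mice (5–6 weeks) implanted sc in the right flank with 5×10^6 MV4;11 cells in 1:1 Matrigel. Randomized once tumors reached the target volume. Dosed once daily by oral gavage at 10 ml/kg; vehicle 0.5% MC (400cP) + 0.2% Tween 80 (w/w). Body weight recorded daily. Calipers three times weekly; volume = 0.5×W×W×L; mean ± SEM. Regrowth followed to day 45 after treatment start.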

COC(=O)N[C@H]1CCC[C@@H]1[C@](CN1CCC1)(c1cccc(F)c1)C1CCN(CC2(OC)CN(c3ccc(S(=O)(=O)C4CN(C(=O)/C=C/CN(C)C)C4)cc3)C2)CC1 [Compound 19, Methyl ((1S,2R)-2-(2-(azetidin-1-yl)-1-(1-((1-(4-((1-((E)-4-(dimethylamino)but-2-enoyl)-azetidin-3-yl)sulfonyl)phenyl)-3-methoxyazetidin-3-yl)methyl)piperidin-4-yl)-1-(3-fluorophenyl)ethyl)cyclopentyl)carbamate]
Fold more potent than compound 17 in inhibiting proliferation ([1]; MOLM-13, ratio of IC50): 9 fold | Fold more potent than compound 17 in inhibiting proliferation ([2]; MV4;11, ratio of IC50): 72 fold

C=CC(=O)N1CC(S(=O)(=O)c2ccc(N3CC(CN4CCC([C@@](CN5CCC5)(c5cccc(F)c5)[C@H]5CCC[C@@H]5NC(=O)OC)CC4)(OC)C3)cc2)C1 [Compound 20, Methyl ((1S,2R)-2-(1-(1-((1-(4-((1-acryloylazetidin-3-yl)sulfonyl)phenyl)-3-methoxyazetidin-3-yl)methyl)piperidin-4-yl)-2-(azetidin-1-yl)-1-(3-fluorophenyl)ethyl)cyclopentyl)carbamate]
Fold less potent than compound 19 in inhibiting growth ([1]; MOLM-13, ratio of IC50): 8 fold | Fold less potent than compound 19 in inhibiting growth ([2]; MV4;11, ratio of IC50): 49 fold

C=CC(=O)N1CCC[C@H](S(=O)(=O)c2ccc(N3CC(CN4CCC([C@@](CN5CCC5)(c5cccc(F)c5)[C@H]5CCC[C@@H]5NC(=O)OC)CC4)(OC)C3)cc2)C1 [Compound 22, Methyl ((1S,2R)-2-(1-(1-((1-(4-(((S)-1-acryloylpiperidin-3-yl)sulfonyl)phenyl)-3-methoxy-azetidin-3-yl)methyl)piperidin-4-yl)-2-(azetidin-1-yl)-1-(3-fluorophenyl)ethyl)-cyclopentyl)carbamate]
Times more potent than compound 21 ([1]; MOLM-13): 2 times | Times more potent than compound 21 ([2]; MV4;11): 2 times

C=CC(=O)N1CCC[C@@H](S(=O)(=O)c2ccc(N3CC(CN4CCC([C@@](CN5CCC5)(c5cccc(F)c5)[C@H]5CCC[C@@H]5NC(=O)OC)CC4)(OC)C3)cc2)C1 [Compound 23, Methyl ((1S,2R)-2-(1-(1-((1-(4-(((R)-1-acryloylpiperidin-3-yl)sulfonyl)phenyl)-3-methoxy-azetidin-3-yl)methyl)piperidin-4-yl)-2-(azetidin-1-yl)-1-(3-fluorophenyl)ethyl)cyclopentyl)-carbamate]
Times more potent than compound 21 ([1]; MOLM-13): 2 times | Times more potent than compound 21 ([2]; MV4;11): 2 times

C=CC(=O)N1C[C@@H]2C[C@H]1CN2S(=O)(=O)c1ccc(N2CC(CN3CCC([C@@](CN4CCC4)(c4cccc(F)c4)[C@H]4CCC[C@@H]4NC(=O)OC)CC3)(OC)C2)cc1 [Compound 24, Methyl ((1S,2R)-2-(1-(1-((1-(4-(((1S,4S)-5-acryloyl-2,5-diazabicyclo[2.2.1]heptan-2-yl)-sulfonyl)phenyl)-3-methoxyazetidin-3-yl)methyl)piperidin-4-yl)-2-(azetidin-1-yl)-1-(3-fluoro-phenyl)ethyl)cyclopentyl)carbamate]
Concentration as low as which HOXA9 gene expression is effectively modulated [3]: 10 nM | Fold more potent than compound 20 ([1]; MOLM-13): 8–10 fold | Fold more potent than stereoisomer compound 25 ([1]; MOLM-13, ratio of IC50): 9 fold | Average tumor volume on day 26 of the treatment [4]: 106 mm^3 | Fold more potent than compound 20 ([2]; MV4;11): 8–10 fold | Fold more potent than stereoisomer compound 25 ([2]; MV4;11, ratio of IC50): 40 fold

CCC(=O)N1C[C@@H]2C[C@H]1CN2S(=O)(=O)c1ccc(N2CC(CN3CCC([C@@](CN4CCC4)(c4cccc(F)c4)[C@H]4CCC[C@@H]4NC(=O)OC)CC3)(OC)C2)cc1 [Compound 26, Methyl ((1S,2R)-2-(2-(azetidin-1-yl)-1-(3-fluorophenyl)-1-(1-((3-methoxy-1-(4-(((1S,4S)-5-propionyl-2,5-diazabicyclo[2.2.1]heptan-2-yl)sulfonyl)phenyl)azetidin-3-yl)methyl)piperidin-4-yl)ethyl)cyclopentyl)carbamate]
Times less potent than 24 in inhibition of cell growth ([1]; MOLM-13): > 10 times | Times less potent than 24 in inhibition of cell growth ([2]; MV4;11): > 10 times
